Data reported in ChEMBL document CHEMBL4433221, “Novel Sustainable-by-Design HDAC Inhibitors for the Treatment of Alzheimer's Disease” (ACS Med Chem Lett, 2019).
The source made the active and inactive calls. The calls are words filed in the database; no cut-off is given here.

Tests used:
[1] = Permeability of the compound at pH 7.4 PBS buffer at 100 uM measured upto 6 hrs by PAMPA-BBB assay
N9 [2] = experiment: Immunomodulatory activity in mouse N9 cells assessed as reduction in LPS-induced iNOS expression at 5 to 25 uM incubated for 24 hrs by Western blot analysis; format: functional, cell-based
How it was run: (§1)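 N9 mouse microglial cells stimulated with LPS (100 ng/mL) and treated at 5 and 25 μM. iNOS and MRC1 levels were read by Western blot with GAPDH as loading control. Densitometry is expressed as percentage of LPS-only cells, as mean ± SE of three independent experiments.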

[3] = Neurotoxicity against rat CGN cells assessed as cell viability at 5 uM incubated for 24 hrs by MTT assay; format: toxicity, cell-based; conditions: read-out: Activity
How it was run: (§2)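 Primary rat cerebellar granule neuron cultures were exposed for 24 h to 5, 25 or 50 μM. Viability was measured by MTT and expressed as percentage of untreated controls, as mean ± SE of at least three experiments, each run in triplicate.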

[4] = target: T1, Protein deacetylase HDAC6 (Homo sapiens) (UniProt Q9UBN7); experiment: Inhibition of human recombinant HDAC6 using fluorogenic peptide p53 residues 379-382 (RHKK(Ac)AMC) as residues at 10 uM by fluorescence method
T1 sequence (whole entry): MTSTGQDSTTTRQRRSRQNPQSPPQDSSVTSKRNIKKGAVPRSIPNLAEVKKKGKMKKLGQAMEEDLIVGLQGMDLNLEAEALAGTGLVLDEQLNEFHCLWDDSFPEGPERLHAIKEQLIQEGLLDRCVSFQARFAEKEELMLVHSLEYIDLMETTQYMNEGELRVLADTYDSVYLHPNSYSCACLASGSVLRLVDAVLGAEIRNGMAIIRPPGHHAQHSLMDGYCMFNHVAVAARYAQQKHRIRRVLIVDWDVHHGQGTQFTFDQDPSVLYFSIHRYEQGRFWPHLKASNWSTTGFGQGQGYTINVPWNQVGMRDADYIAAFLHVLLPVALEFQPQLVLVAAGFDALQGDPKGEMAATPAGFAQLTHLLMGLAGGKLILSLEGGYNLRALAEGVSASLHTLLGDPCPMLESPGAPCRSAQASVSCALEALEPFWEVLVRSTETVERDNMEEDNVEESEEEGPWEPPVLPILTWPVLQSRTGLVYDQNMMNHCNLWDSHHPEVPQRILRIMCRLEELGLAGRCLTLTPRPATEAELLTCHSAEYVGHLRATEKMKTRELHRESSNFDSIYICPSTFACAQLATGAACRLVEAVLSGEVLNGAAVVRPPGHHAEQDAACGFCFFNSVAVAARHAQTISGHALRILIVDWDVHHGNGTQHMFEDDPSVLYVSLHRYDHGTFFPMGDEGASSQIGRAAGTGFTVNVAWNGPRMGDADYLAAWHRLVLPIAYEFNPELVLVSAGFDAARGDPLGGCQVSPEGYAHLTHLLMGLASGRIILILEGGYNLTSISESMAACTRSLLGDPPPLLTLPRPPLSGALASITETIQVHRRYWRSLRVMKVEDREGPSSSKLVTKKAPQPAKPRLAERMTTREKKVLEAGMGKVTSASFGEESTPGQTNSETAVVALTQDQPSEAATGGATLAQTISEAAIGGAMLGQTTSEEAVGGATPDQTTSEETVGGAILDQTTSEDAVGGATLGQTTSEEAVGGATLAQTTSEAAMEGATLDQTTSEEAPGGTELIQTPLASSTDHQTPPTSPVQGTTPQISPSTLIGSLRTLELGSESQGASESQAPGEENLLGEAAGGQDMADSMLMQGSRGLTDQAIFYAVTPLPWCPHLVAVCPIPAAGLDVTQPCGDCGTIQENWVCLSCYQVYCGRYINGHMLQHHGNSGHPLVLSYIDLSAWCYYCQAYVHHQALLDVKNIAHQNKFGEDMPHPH
How it was run: (§3)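 Selectivity profile across HDAC isoforms 1–11 at a single concentration of 10 μM, run in duplicate.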

Rattus norvegicus = species: Rattus norvegicus; experiment: Neuroprotective activity against low serum/K+ deprivation-induced toxicity in rat CGN cells assessed as increase in cell viability at 5 to 25 uM pre-treated for 6 hrs followed by 24 hrs co-treatment with serum/K+ starvation and measured after 24 hrs by MTT assay; format: functional, cell-based
How it was run: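 Primary rat cerebellar granule neurons were pretreated for 6 h, then cotreated for 24 h under low-serum and K+ deprivation to induce death. Viability was compared with control and deprivation-only conditions, with tacrine as reference compound.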

[5] = target: Histone deacetylase 9 (Homo sapiens) (UniProt Q9UKV0); experiment: Inhibition of human recombinant HDAC9 using fluorogenic trifluoroacetyl lysine as substrate at 10 uM by fluorescence method; how it was run: as §3
[6] = target: Histone deacetylase 3 (Homo sapiens) (UniProt O15379); experiment: Inhibition of human recombinant HDAC3 using fluorogenic peptide p53 residues 379-382 (RHKK(Ac)AMC) as residues at 10 uM by fluorescence method; how it was run: as §3
[7] = target: Histone deacetylase 5 (Homo sapiens) (UniProt Q9UQL6); experiment: Inhibition of human recombinant HDAC5 using fluorogenic trifluoroacetyl lysine as substrate at 10 uM by fluorescence method; how it was run: as §3
Histone deacetylase 1 = Histone deacetylase 1 (Homo sapiens, UniProt Q13547); experiment: Inhibition of human recombinant HDAC1 using ZMAL (Z-(Ac)Lys-AMC fluorogenic substrate incubated for 90 mins by fluorescence method
N9 [8] = experiment: Immunomodulatory activity in mouse N9 cells assessed as reduction in LPS-induced MRC1 expression at 5 to 25 uM incubated for 24 hrs by Western blot analysis; format: functional, cell-based; how it was run: as §1
[9] = target: Histone deacetylase 4 (Homo sapiens) (UniProt P56524); experiment: Inhibition of human recombinant HDAC4 using fluorogenic trifluoroacetyl lysine as substrate at 10 uM by fluorescence method; how it was run: as §3
[10] = target: T2, Protein deacetylase HDAC6 (Homo sapiens, UniProt Q9UBN7); experiment: Inhibition of human recombinant HDAC6 using ZMAL (Z-(Ac)Lys-AMC fluorogenic substrate incubated for 90 mins by fluorescence method
T2 sequence (Q9UBN7 whole entry): T1 sequence (whole entry)

[11] = Neurotoxicity against rat CGN cells assessed as cell viability at 50 uM incubated for 24 hrs by MTT assay; format: toxicity, cell-based; conditions: read-out: Activity; how it was run: as §2
N9 [12] = experiment: Immunomodulatory activity in mouse N9 cells assessed as increase in LPS-induced MRC1 expression at 25 uM incubated for 24 hrs by Western blot analysis; format: functional, cell-based; how it was run: as §1

Chain of Histone deacetylase 3 (Homo sapiens) (O15379 whole entry, the tested form may be a part): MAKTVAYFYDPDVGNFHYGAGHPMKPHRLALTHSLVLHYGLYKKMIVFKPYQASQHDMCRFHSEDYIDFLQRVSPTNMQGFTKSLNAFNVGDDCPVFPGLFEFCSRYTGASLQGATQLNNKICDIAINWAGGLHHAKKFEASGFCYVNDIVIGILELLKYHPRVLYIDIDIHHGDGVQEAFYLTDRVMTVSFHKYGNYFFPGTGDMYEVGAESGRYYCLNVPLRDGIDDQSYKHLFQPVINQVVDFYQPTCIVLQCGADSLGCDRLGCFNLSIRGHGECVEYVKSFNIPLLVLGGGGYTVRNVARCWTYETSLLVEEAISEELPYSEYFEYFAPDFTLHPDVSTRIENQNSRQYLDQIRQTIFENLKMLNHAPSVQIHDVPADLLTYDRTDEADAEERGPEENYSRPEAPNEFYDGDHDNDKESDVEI
Chain of Histone deacetylase 9 (Homo sapiens) (Q9UKV0 whole entry, the tested form may be a part): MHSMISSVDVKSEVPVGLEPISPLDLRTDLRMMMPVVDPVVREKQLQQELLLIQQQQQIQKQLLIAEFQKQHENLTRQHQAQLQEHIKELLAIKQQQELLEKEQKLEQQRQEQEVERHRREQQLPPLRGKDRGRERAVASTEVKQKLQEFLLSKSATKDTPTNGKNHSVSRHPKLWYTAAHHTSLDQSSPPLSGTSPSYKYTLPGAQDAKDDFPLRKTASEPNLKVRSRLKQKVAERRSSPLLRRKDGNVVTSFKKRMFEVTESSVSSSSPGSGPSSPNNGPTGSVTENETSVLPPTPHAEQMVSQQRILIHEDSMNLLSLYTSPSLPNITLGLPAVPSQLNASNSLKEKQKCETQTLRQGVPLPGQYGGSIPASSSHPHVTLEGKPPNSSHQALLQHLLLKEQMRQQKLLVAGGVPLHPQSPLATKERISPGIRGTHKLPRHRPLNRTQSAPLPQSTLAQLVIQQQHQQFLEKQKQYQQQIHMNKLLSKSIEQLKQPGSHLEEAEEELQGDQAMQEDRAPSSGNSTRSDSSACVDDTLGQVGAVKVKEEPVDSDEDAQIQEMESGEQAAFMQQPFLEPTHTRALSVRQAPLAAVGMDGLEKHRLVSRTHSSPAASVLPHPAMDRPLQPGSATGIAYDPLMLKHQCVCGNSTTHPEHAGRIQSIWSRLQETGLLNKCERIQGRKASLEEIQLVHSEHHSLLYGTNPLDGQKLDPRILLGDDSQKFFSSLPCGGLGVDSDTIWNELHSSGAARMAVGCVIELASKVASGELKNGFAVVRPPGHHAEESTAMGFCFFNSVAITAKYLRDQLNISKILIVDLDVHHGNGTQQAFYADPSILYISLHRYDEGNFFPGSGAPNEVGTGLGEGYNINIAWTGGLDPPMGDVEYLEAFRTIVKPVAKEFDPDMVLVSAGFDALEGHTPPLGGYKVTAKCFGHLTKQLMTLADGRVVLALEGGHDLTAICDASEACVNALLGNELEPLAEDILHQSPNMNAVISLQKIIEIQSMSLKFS
Chain of Histone deacetylase 5 (Homo sapiens) (Q9UQL6 whole entry): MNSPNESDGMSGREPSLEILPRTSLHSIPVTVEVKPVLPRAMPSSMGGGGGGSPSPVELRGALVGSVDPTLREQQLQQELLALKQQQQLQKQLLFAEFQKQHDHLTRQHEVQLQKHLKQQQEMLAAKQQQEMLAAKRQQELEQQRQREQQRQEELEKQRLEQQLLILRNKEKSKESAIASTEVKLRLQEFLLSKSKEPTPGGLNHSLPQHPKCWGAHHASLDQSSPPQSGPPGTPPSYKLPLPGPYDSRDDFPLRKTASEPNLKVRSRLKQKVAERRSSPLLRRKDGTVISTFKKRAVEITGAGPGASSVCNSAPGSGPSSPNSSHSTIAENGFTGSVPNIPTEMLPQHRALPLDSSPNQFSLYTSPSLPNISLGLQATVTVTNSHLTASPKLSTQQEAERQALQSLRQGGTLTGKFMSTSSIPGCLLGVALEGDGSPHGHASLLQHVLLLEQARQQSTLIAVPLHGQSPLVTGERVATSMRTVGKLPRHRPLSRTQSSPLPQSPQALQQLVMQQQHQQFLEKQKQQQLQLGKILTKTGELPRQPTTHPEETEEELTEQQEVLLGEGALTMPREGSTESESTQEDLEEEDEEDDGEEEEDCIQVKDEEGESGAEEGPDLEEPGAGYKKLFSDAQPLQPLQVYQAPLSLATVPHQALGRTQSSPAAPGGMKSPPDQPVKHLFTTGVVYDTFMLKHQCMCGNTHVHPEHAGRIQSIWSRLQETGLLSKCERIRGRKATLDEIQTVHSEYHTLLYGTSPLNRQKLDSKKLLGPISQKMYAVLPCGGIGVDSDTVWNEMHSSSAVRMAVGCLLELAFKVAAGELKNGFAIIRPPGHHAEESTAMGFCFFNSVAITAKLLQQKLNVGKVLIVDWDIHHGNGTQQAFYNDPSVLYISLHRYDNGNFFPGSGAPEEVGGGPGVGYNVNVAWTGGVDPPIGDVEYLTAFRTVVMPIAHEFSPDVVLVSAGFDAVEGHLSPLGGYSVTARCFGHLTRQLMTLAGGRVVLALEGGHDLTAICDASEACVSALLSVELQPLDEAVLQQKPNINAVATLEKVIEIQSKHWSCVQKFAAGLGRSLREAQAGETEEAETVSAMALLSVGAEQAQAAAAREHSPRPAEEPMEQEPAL
Chain of Histone deacetylase 1 (Q13547 whole entry): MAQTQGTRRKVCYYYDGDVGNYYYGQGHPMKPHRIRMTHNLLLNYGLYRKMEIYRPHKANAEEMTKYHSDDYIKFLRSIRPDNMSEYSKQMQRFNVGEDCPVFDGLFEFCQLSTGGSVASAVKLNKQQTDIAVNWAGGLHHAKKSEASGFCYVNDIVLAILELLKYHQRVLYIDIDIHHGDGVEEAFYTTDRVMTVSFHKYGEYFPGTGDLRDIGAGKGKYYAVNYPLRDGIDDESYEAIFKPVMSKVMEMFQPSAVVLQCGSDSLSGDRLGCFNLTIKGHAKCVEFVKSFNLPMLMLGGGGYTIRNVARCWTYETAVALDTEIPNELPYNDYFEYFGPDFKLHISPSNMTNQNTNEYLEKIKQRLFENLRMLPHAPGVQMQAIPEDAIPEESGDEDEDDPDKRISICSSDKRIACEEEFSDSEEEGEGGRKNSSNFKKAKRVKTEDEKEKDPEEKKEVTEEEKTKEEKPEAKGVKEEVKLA
Chain of Histone deacetylase 4 (Homo sapiens) (P56524 whole entry): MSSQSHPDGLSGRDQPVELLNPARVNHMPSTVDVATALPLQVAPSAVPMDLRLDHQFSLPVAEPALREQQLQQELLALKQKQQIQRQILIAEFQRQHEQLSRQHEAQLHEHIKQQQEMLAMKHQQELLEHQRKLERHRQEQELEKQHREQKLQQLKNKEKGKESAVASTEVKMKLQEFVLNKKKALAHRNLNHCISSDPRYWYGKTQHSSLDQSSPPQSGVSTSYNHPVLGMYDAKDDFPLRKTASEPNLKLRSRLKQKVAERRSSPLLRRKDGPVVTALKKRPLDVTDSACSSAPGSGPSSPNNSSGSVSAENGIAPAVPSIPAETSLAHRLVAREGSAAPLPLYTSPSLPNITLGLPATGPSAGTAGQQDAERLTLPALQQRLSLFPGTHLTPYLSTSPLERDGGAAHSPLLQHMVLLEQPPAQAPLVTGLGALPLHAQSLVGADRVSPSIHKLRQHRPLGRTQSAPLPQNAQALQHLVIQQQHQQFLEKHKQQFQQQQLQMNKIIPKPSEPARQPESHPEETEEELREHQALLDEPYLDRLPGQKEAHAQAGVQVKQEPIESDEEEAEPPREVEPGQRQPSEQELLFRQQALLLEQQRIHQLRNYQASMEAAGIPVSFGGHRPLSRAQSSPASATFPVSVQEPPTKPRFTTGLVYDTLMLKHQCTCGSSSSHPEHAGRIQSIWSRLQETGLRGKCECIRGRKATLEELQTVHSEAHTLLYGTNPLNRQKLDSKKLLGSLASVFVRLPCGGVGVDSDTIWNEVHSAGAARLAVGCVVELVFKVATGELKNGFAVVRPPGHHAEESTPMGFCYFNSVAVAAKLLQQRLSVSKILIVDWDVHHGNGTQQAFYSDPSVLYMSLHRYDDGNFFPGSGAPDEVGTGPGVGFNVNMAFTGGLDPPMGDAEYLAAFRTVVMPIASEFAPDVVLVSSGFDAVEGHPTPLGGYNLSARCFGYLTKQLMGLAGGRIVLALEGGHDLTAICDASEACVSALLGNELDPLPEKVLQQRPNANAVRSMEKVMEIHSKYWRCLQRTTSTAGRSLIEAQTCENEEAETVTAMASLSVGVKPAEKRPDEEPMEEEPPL

Structure (SMILES) | Papp at 6 h, 100 µM [1] | Activity (N9 [2]) | viability at 24 h, 5 µM [3] | inhibition [4] | Activity (Rattus norvegicus) | inhibition [5] | inhibition [6] | inhibition [7] | IC50 (Histone deacetylase 1) | Activity (N9 [8]) | inhibition [9] | IC50 [10] | viability at 24 h, 50 µM [11] | Activity (N9 [12])
COc1cccc(CCCCCCCC(=O)NO)c1 | 13.4 ×10⁻⁶ cm/s | Active | ≤ 50% | Active | inactive | inactive | inactive | inactive | 316 nM | Dose-dependent effect | inactive | 190 nM | – | –
COC(=O)c1c(CCCCCCCC(=O)NO)cccc1OC | 10.2 ×10⁻⁶ cm/s | Active | – | Active | inactive | inactive | inactive | inactive | 775 nM | – | inactive | 215 nM | > 80% | Active
